Measurements taken from ChEMBL document CHEMBL1142114, “Kaurane diterpenoids from Isodon excisus inhibit LPS-induced NF-kappaB activation and NO production in macrophage RAW264.7 cells” (J Nat Prod, 2007).
pIC50: −log10 of the molar value. The source made the active and inactive calls. The calls are words filed in the database; no cut-off is given here.

Key:
Assay type in all cases: functional, cell-based
RAW264.7 [1] = assay: Inhibition of NO production in LPS-stimulated RAW264.7 cells after 24 hrs; details: Mus musculus, RAW264.7, 24 h
Method in brief: (§1)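 RAW264.7 cells (1 × 10^5/well) were stimulated with LPS 1 µg/mL for 24 h with or without compound (0.1, 0.3, 1, 3, 10 µM). Nitrite in the culture supernatant was measured with Griess reagent. The remaining cells were checked for viability by MTT. IC50 is relative to vehicle control, mean ± SD of three separate experiments.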

RAW264.7 [2] = assay: Inhibition of NF-kappaB activation in LPS-stimulated RAW264.7 cells after 24 hrs; details: Mus musculus, RAW264.7, 24 h
Method in brief: (§2)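 RAW264.7 cells transfected with a reporter plasmid carrying eight kappaB elements driving secreted alkaline phosphatase, seeded 5 × 10^4 cells/well. After 3 h at 37 °C, cells were given compound (0.1–10 µM) plus LPS 1 µg/mL for 24 h. SEAP activity was read at 405 nm with p-nitrophenyl phosphate substrate in diethanolamine/MgCl2/L-homoarginine buffer. IC50 is relative to vehicle control, mean ± SD of three experiments.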

RAW264.7 [3] = assay: Inhibition of NO production in LPS-stimulated RAW264.7 cells at 10 uM after 24 hrs; details: Mus musculus; method in brief: as §1
RAW264.7 [4] = assay: Inhibition of NF-kappaB activation in LPS-stimulated RAW264.7 cells at 10 uM after 24 hrs; details: Mus musculus; method in brief: as §2

Row | SMILES | pIC50 (RAW264.7 [1]) | pIC50 (RAW264.7 [2]) | Activity (RAW264.7 [3]) | Activity (RAW264.7 [4])
1 | C=C1C(=O)[C@@]23CC[C@H]4[C@@](C)(CCC(=O)[C@@]4(C)COC(C)=O)[C@@H]2[C@@H](O)C[C@@H]1C3 [EXCISUSIN E] | 5.87 | 5.99 | – | –
2 | C=C1C(=O)[C@@]23CC[C@@H]4[C@](C)(CO)[C@@H](OC(C)=O)CC[C@@]4(C)[C@@H]2[C@@H](O)C[C@@H]1C3 [EXCISUSIN A] | 6.17 | 6.05 | – | –
3 | C=C1C(=O)[C@]23C[C@H]1C[C@H](O)[C@H]2[C@@]1(C)[C@H]([C@@H](O)C3)C(C)(C)[C@@H](OC(C)=O)C[C@@H]1O [INFLEXANIN B] | 5.60 | 5.74 | – | –
4 | C=C1C(=O)[C@]23C[C@H]1C[C@H](OC(C)=O)[C@H]2[C@@]1(C)[C@H]([C@@H](O)C3)C(C)(C)[C@@H](O)C[C@@H]1O [EXCISUSIN D] | 5.54 | 5.49 | – | –
5 | N=C(N)NN [PIMAGEDINE] | 4.49 | – | – | –
6 | C=C1C(=O)[C@]23C[C@H]1C[C@H](O)[C@H]2[C@]1(C)CCC(=O)C(C)(C)[C@H]1[C@@H](O)C3 [INFLEXARABDONIN I] | 5.91 | 5.94 | – | –
7 | C=C1C(=O)[C@@]23CC[C@@H]4C(C)(C)[C@@H](OC(C)=O)C[C@H](O)[C@@]4(C)[C@@H]2[C@@H](O)C[C@@H]1C3 [EXCISUSIN B] | 6.25 | 6.59 | – | –

Second part, led by results:

Row | pIC50 (RAW264.7 [1]) | pIC50 (RAW264.7 [2]) | SMILES | Activity (RAW264.7 [3]) | Activity (RAW264.7 [4])
8 | 6.03 | 6.36 | C=C1C(=O)[C@]23C[C@H]1C[C@H](OC(C)=O)[C@H]2[C@@]1(C)[C@H]([C@@H](O)C3)C(C)(C)[C@@H](OC(C)=O)C[C@@H]1O [INFLEXINOL] | – | –
9 | 6.32 | 6.62 | C=C1C(=O)[C@@]23CC[C@@H]4C(C)(C)[C@@H](OC(C)=O)C[C@H](O)[C@@]4(C)[C@@H]2[C@@H](OC(C)=O)C[C@@H]1C3 [INFLEXARABDONIN G] | – | –
10 | 6.16 | 6.64 | C=C1C(=O)[C@@]23CC(=O)[C@@H]4C(C)(C)[C@@H](OC(C)=O)C[C@H](O)[C@@]4(C)[C@@H]2[C@@H](OC(C)=O)C[C@@H]1C3 [INFLEXIN] | – | –
11 | – | 5.94 | C=C1C(=O)O[C@@H]2C3O[C@]3(C)CC/C=C(\C)CC[C@@H]12 (stereo not given in full) | – | –
12 | < 5.00 | < 5.00 | C=C1[C@@H]2C[C@H](OC(C)=O)[C@@H]3[C@](C2)(C[C@H](O)[C@@H]2C(C)(C)[C@@H](OC(C)=O)C[C@H](O)[C@]23C)[C@@H]1O [INFLEXARABDONIN A] | inactive | inactive
13 | 6.20 | 6.40 | C=C1C(=O)[C@]23C[C@H]1C[C@H](O)[C@H]2[C@]1(C)CC[C@H](OC(C)=O)C(C)(C)[C@H]1[C@@H](O)C3 [INFLEXANIN A] | – | –
14 | < 5.00 | < 5.00 | C=C1[C@@H]2C[C@H](O)[C@H]3[C@]4(C)CC[C@@H](O)[C@@](C)(COC(C)=O)[C@H]4CC[C@]3(C2)[C@@H]1O [EXCISUSIN C] | inactive | inactive
